pIC50: −log10 of the molar value. Values after ≈ are worked out from the molar mass of the structure shown. Each block holds one compound with its values, some of them ahead of it. Active and inactive are the calls of the source. No cut-off for these calls is given here.
Experiments:
Bos taurus [1] = organism: Bos taurus; test: Activation of full-length myosin ATPase activity in bovine Cardiomyofibril in presence of CaCl2 and ATP by HTS assay; assay type: tissue-based
Summary of the method: (§1)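 Calcium-stimulated ATPase activity of cardiac myofibrils (bovine), slow skeletal myofibrils (bovine masseter), fast skeletal myofibrils (rabbit) or chicken gizzard smooth muscle myosin; 10-point dose response up to 40 μM.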

[2] = target: cGMP-inhibited 3',5'-cyclic phosphodiesterase 3A (Homo sapiens, UniProt Q14432); test: Inhibition of PDE3A (unknown origin) using cAMP as substrate preincubated for 20 mins followed by substrate addition measured after 30 mins by HTS assay
cGMP-inhibited 3',5'-cyclic phosphodiesterase 3A, sequence (Q14432 whole entry): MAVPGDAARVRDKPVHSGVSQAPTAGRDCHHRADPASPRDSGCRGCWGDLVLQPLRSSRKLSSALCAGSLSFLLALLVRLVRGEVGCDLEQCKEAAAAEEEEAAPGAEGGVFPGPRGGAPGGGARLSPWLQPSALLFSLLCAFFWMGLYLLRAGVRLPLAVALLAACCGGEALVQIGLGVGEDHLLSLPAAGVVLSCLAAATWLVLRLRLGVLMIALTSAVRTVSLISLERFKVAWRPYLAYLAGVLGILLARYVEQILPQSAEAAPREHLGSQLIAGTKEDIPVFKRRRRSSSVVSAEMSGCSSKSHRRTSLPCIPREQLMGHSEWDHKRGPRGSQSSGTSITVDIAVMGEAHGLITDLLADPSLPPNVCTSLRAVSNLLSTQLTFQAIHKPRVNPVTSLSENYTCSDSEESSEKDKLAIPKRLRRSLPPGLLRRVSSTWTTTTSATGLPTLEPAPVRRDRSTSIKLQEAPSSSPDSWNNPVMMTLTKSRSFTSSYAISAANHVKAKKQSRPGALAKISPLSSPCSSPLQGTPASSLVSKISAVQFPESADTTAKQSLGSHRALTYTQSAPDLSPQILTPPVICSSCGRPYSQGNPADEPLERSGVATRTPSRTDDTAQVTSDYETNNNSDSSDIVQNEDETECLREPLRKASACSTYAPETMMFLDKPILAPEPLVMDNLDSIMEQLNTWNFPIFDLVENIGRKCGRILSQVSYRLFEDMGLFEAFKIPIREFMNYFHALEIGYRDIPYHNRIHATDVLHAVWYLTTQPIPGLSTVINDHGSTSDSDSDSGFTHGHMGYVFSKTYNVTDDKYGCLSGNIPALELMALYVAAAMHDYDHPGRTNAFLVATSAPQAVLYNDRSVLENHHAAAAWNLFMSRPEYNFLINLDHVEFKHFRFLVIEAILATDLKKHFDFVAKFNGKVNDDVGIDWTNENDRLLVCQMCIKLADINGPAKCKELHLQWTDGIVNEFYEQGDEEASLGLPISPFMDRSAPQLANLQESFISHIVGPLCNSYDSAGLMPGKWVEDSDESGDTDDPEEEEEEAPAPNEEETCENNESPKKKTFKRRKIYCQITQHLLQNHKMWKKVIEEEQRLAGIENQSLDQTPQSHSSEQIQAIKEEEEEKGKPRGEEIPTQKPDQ
Summary of the method: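 PDE3A preincubated with compound in 50 mM Tris, 5 mM MgCl₂, pH 7.5, for 20 min at room temperature. Then 0.2 µM cAMP substrate added for 30 min at room temperature, followed by a PDELight stop/detection mix.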

Bos taurus [3] = organism: Bos taurus; test: Activation of Myosin S1 ATPase activity in bovine Cardiomyofibril at 40 uM in presence of bovine cardiac thin filament; assay type: tissue-based; conditions: filed as activator
Oryctolagus cuniculus [4] = organism: Oryctolagus cuniculus; test: Activation of Myosin S1 ATPase activity in rabbit fast skeletal myofibrils at 40 uM in presence of bovine cardiac thin filament; assay type: tissue-based; conditions: filed as activator
[5] = Clearance in Sprague-Dawley rat at 0.5 mg/kg,iv administered as bolus injection measured after 24 hrs by HPLC analysis; assay type: ADME, organism-based; conditions: in vivo
Summary of the method: (§2)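 Male Sprague-Dawley rats given a single intravenous bolus; blood sampled from just before dosing to 24 h after; compound in blood or plasma measured by HPLC against a standard.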

[6] = Half life in Sprague-Dawley rat at 0.5 mg/kg,iv administered as bolus injection measured after 24 hrs by HPLC analysis; assay type: ADME, organism-based; conditions: in vivo; summary of the method: as §2
[7] = Volume of distribution in Sprague-Dawley rat at 0.5 mg/kg,iv administered as bolus injection measured after 24 hrs by HPLC analysis; assay type: ADME, organism-based; conditions: in vivo; summary of the method: as §2
[8] = Plasma protein binding in rat assessed as unbound fraction at 5 uM incubated for 6 hrs by equilibrium dialysis based HPLC analysis; assay type: ADME, cell-free
Summary of the method: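 Equilibrium dialysis: compound added at 5 μM to the buffer chamber, shaken against rat plasma for 6 h at 37 °C. Both chambers analysed by HPLC against standards; reported as % unbound.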

Bos taurus [9] = organism: Bos taurus; test: Activation of full-length myosin ATPase activity in bovine slow skeletal myofibrils in presence of CaCl2 and ATP by HTS assay; assay type: tissue-based; conditions: filed as activator; summary of the method: as §1
[10] = Solubility of compound at pH 6.8 incubated for 12 hrs by HPLC analysis; assay type: physicochemical; conditions: buffer, pH 6.8, 12 h
Summary of the method: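 Agitated 12 h at room temperature in pH 6.8 monopotassium phosphate JP2 buffer, filtered, quantified by HPLC against a standard.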

Bos taurus [11] = organism: Bos taurus; test: Activation of full-length myosin ATPase activity in bovine Cardiomyofibril at 0.01 to 100 uM in presence of CaCl2 and ATP by HTS assay; assay type: tissue-based; conditions: dose 0.01-100 µM
Bos taurus [12] = organism: Bos taurus; test: Activation of full-length myosin ATPase activity in bovine slow skeletal myofibrils at 0.01 to 100 uM in presence of CaCl2 and ATP by HTS assay; assay type: tissue-based; conditions: dose 0.01-100 µM
Cardiac muscle cell [13] = test: Induction of Sprague-Dawley rat Cardiomyocyte contractility assessed as increase in myocyte fractional shortening at 10 uM incubated for 5 mins by imaging analysis; assay type: functional, cell-based
Cardiac muscle cell [14] = test: Induction of Sprague-Dawley rat Cardiomyocyte contractility by measuring myocyte relaxation velocity at 10 uM incubated for 5 mins by imaging analysis; assay type: functional
Cardiac muscle cell [15] = test: Induction of Sprague-Dawley rat Cardiomyocyte contractility by measuring myocyte relaxation time at 10 uM incubated for 5 mins by imaging analysis; assay type: functional
Cardiac muscle cell [16] = test: Induction of Sprague-Dawley rat Cardiomyocyte contractility assessed as increase in myocyte relaxation velocity at 10 uM incubated for 5 mins by imaging analysis relative to control; assay type: functional; set-up: scale not given: the % may be the effect or the level left
Cardiac muscle cell [17] = test: Induction of Sprague-Dawley rat Cardiomyocyte contractility assessed as increase in myocyte relaxation time at 10 uM incubated for 5 mins by imaging analysis relative to control; assay type: functional; set-up: scale not given: the % may be the effect or the level left
Oryctolagus cuniculus [18] = organism: Oryctolagus cuniculus; conditions: Fast skeletal myofibrils
Gallus gallus [19] = organism: Gallus gallus; conditions: Gizzard
Gallus gallus [20] = organism: Gallus gallus; test: Activation of full-length myosin ATPase activity in chicken Gizzard at 0.01 to 40 uM in presence of CaCl2 and ATP by HTS assay; conditions: dose 0.01-40 µM
Oryctolagus cuniculus [21] = organism: Oryctolagus cuniculus; test: Activation of full-length myosin ATPase activity in rabbit fast skeletal myofibrils at 0.01 to 40 uM in presence of CaCl2 and ATP by HTS assay; conditions: dose 0.01-40 µM

SMILES: O=c1[nH]c(=O)c2cc(S(=O)(=O)Nc3cnc(-c4ccccc4)nc3)ccc2[nH]1
EC40 (Bos taurus [1]): > 39 µM

SMILES: C[C@H]1C[C@H](C)CN(c2ccc(NS(=O)(=O)c3ccc4c(c3)c(=O)[nH]c(=O)n4C)cn2)C1
EC40 (Bos taurus [1]; filed as activator): 21.9 µM

SMILES: Cn1c(=O)[nH]c(=O)c2cc(S(=O)(=O)Nc3ccc(-c4ccccc4)cc3)ccc21
EC40 (Bos taurus [1]; filed as activator): < 0.1 µM | pIC50 [2]: 5.34

SMILES: O=c1[nH]c2ccc(S(=O)(=O)Nc3ccc(-c4ccccc4)cc3)cc2[nH]1
EC40 (Bos taurus [1]; filed as activator): 5.5 µM | Activity (Bos taurus [3]): Active | Activity (Oryctolagus cuniculus [4]): Active

SMILES: O=c1[nH]c(=O)c2cc(S(=O)(=O)Nc3ccc(-c4ccccc4)cn3)ccc2[nH]1
EC40 (Bos taurus [1]; filed as activator): 18 µM

SMILES: Cc1nc2ccc(S(=O)(=O)Nc3ccc(N4C[C@H](C)C[C@@H](C)C4)nc3)cc2c(=O)[nH]1
EC40 (Bos taurus [1]; filed as activator): 4.5 µM | pIC50 [2]: < 4.40

SMILES: Cc1nc2cc(OCCN3CCOCC3)c(S(=O)(=O)Nc3ccc(N4C[C@H](C)C[C@@H](C)C4)nc3)cc2c(=O)[nH]1
EC40 (Bos taurus [1]; filed as activator): 0.7 µM | pIC50 [2]: < 4.40 | clearance [5]: 7.1 mL/min/kg | t1/2 [6]: 0.6 h | Vd [7]: 3.8 L/kg | fraction unbound at 6 h, 5 µM [8]: 0.037

SMILES: CNc1cc2nc(C)[nH]c(=O)c2cc1S(=O)(=O)Nc1ccc(N2C[C@H](C)C[C@@H](C)C2)nc1
EC40 (Bos taurus [1]; filed as activator): 1.4 µM | pIC50 [2]: < 4.40 | clearance [5]: 3.3 mL/min/kg | t1/2 [6]: 1.1 h | Vd [7]: 1.8 L/kg | fraction unbound at 6 h, 5 µM [8]: 0.012

SMILES: O=c1[nH]c(=O)c2cc(S(=O)(=O)Nc3ccc(N4CCCCCC4)cc3)ccc2[nH]1
EC40 (Bos taurus [1]; filed as activator): 1.1 µM | EC40 (Bos taurus [9]): 1.7 µM | pIC50 [2]: 5.64 | solubility [10]: 2.3 µM (≈ 0.953 µg/mL) | Activity (Bos taurus [11]): inactive | Activity (Bos taurus [12]): inactive | Activity (Cardiac muscle cell [13]): Active | Activity (Cardiac muscle cell [14]): 55.4 um/s | Time (Cardiac muscle cell [15]): 0.308 s | Activity (Cardiac muscle cell [16]): 23% | Activity (Cardiac muscle cell [17]): 30% | Activity (Bos taurus [3]): Active | Activity (Oryctolagus cuniculus [4]): Active | EC40 (Oryctolagus cuniculus [18]): > 39.2 µM | EC40 (Gallus gallus [19]): > 39.2 µM | Activity (Gallus gallus [20]): inactive | Activity (Oryctolagus cuniculus [21]): inactive

SMILES: C[C@@H]1C[C@@H](C)CN(c2ccc(NS(=O)(=O)c3ccc4c(c3)c(=O)[nH]c(=O)n4C)cn2)C1
EC40 (Bos taurus [1]; filed as activator): 0.5 µM

SMILES: C[C@@H]1C[C@H](C)CN(c2ccc(NS(=O)(=O)c3ccc4c(c3)c(=O)[nH]c(=O)n4C)cn2)C1
EC40 (Bos taurus [1]; filed as activator): 11.1 µM

SMILES: C[C@@H]1CCCN(c2ccc(NS(=O)(=O)c3ccc4c(c3)c(=O)[nH]c(=O)n4C)cn2)C1
EC40 (Bos taurus [1]; filed as activator): 4.3 µM

SMILES: O=c1[nH]c(=O)c2cc(S(=O)(=O)Nc3ccc(-c4ccccc4)nc3)ccc2[nH]1
EC40 (Bos taurus [1]; filed as activator): 5.3 µM

The remaining lines, values ahead:

EC40 (Bos taurus [1]): > 33 µM
SMILES: C[C@H]1CCCN(c2ccc(NS(=O)(=O)c3ccc4c(c3)c(=O)[nH]c(=O)n4C)cn2)C1

EC40 (Bos taurus [1]): > 30 µM
SMILES: Cn1c(=O)[nH]c(=O)c2cc(S(=O)(=O)Nc3ccc(N4CCCCC4)nc3)ccc21

EC40 (Bos taurus [1]): > 39 µM
SMILES: O=c1[nH]c(=O)c2cc(S(=O)(=O)Nc3ccccc3)ccc2[nH]1

EC40 (Bos taurus [1]; filed as activator): < 0.1 µM | EC40 (Bos taurus [9]): < 0.1 µM | pIC50 [2]: 5.34 | solubility [10]: 2.4 µM (≈ 0.944 µg/mL) | EC40 (Oryctolagus cuniculus [18]): > 39.2 µM | EC40 (Gallus gallus [19]): > 39.2 µM
SMILES: O=c1[nH]c(=O)c2cc(S(=O)(=O)Nc3ccc(-c4ccccc4)cc3)ccc2[nH]1

EC40 (Bos taurus [1]; filed as activator): 0.7 µM | pIC50 [2]: < 4.40 | clearance [5]: 0.1 mL/min/kg | t1/2 [6]: 2.3 h | fraction unbound at 6 h, 5 µM [8]: 0.008
SMILES: COc1cc2nc(C)[nH]c(=O)c2cc1S(=O)(=O)Nc1ccc(N2C[C@H](C)C[C@@H](C)C2)nc1

EC40 (Bos taurus [1]): > 39 µM
SMILES: CN(c1ccc(-c2ccccc2)cc1)S(=O)(=O)c1ccc2[nH]c(=O)[nH]c(=O)c2c1

Reference: ChEMBL document CHEMBL5506001 (J Med Chem, 2024)
